High-throughput results deposited in PubChem BioAssay by The Scripps Research Institute Molecular Screening Center.
HTRA1 inhibitor: HTRA1 serine protease inhibitors, primary screen, biochemical, fluorescence polarization, HTS; 340,000 tested, 0.5% active; recombinant HTRA1, FP-rhodamine activity-based probe; inhibition, % at 5.96 µM; AID 504803, 2011; Q92743; in the data active means inhibition above about 36%;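 further: 0% = enzyme with DMSO and 100% = wells lacking enzyme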
SIAE primary: human SIAE inhibitors, primary screen, biochemical, fluorescence polarization, FP-Rh probe, 1536-well HTS; 370,000 tested, 0.69% active; inhibition, % at 9.66 µM; Sialate O-acetylesterase (Homo sapiens), Q9HAT2; SIAE FP-Rh probe binding;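 active means inhibition above a cutoff: mean of compounds within the control limits plus 3 SD of those, cut at about 17% in these data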;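 further: 0% = plate median of compound wells and 100% = probe without SIAE protein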
Target sequence (Q9HAT2 whole entry, looked up): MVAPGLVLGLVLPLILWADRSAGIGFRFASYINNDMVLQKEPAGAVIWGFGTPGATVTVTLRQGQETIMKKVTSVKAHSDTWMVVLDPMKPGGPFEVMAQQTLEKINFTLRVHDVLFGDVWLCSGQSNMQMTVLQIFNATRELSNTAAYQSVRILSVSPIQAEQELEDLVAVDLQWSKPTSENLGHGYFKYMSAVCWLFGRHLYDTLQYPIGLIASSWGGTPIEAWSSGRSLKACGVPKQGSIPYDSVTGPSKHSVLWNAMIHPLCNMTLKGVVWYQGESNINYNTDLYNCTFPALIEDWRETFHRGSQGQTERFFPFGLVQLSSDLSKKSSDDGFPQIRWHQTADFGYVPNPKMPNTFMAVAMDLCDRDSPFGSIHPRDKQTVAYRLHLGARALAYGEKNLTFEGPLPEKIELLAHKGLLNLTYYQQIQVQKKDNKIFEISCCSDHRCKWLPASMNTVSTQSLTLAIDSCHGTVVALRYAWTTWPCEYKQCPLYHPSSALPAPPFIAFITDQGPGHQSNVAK
pPAFAH FP inh: pPAFAH enzyme inhibitors, primary screen, biochemical, fluorescence polarization, human | Platelet-activating factor acetylhydrolase (Homo sapiens), Q13093 | recombinant pPAFAH, FP-rhodamine probe fluorescence polarization | inhibition, % at 3.39 µM | 330,000 tested, 1.5% active | AID 463082, 2010;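 active means inhibition above the mean inhibition across the screen plus 3 SD, cut at about 25% in these data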;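 further: inhibitors block binding of the rhodamine activity-based probe so polarization drops; 0% = enzyme with DMSO and 100% = wells lacking pPAFAH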
TCR CD3 inh: inhibitors of human TCR-CD3 interaction, primary screen, biochemical, fluorescence, TAMRA-labeled TCR probe | inhibition, % at 9.4 µM | 360,000 tested, 0.37% active | AID 651800, 2012; in the data active means inhibition above about 19%;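 further: recombinant mutant TCR 2C K166C tagged with TAMRA read by polarization; 0% = receptor in buffer alone and 100% = receptor with positive control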
mABHD4 FP: ABHD4 inhibitors, primary screen, biochemical, fluorescence polarization, mouse; (Lyso)-N-acylphosphatidylethanolamine lipase (Mus musculus), Q8VD66; purified mABHD4, FP-Rh probe fluorescence polarization; inhibition, % at 8.92 µM; 370,000 tested, 0.54% active;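 active means inhibition exceeding the mean over every tested compound plus 3 SD, cut at about 30% in these data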;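 further: 0% = plate median of compound wells and 100% = S159A mutant with DMSO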
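Test system: mABHD4 protein | Buffer or medium: HEPES pH 7.0 buffer, 150 mM NaCl, 0.01% Pluronic F-127 | Probe or stimulus: FP-Rh fluorescent activity-based probe, added after compound pre-incubation | Timing: Pre-incubation 45 min, probe exposure 60 min, at 25 °C | Technique: Fluorescence polarization, excitation 525 nm, emission 598 nm, BODIPY TMR filters | Repeats: Single well per compound (singlicate)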
Numbers without * were called inactive; nt = no result given. The list is not random: actives were taken first. Their share in the collection is about 2.3%.

SMILES	HTRA1 inhibitor	SIAE primary	pPAFAH FP inh	TCR CD3 inh	mABHD4 FP
Cc1ccc(NC2=C(Cl)C(=O)c3ccccc3C2=O)cc1	5	10	6	0	12
CCOC(=O)c1sc2nc(C)cc(C)c2c1N	-7	-7	-1	7	-3
Cc1ccc(S(=O)(=O)N2CC(O)C[C@H]2C(=O)OCC(=O)Nc2ccc(N3CCCCC3)cc2)cc1C (stereo partly drawn)	-5	12	25*	3	7
O=[N+]([O-])c1cccc(/C=N/Nc2nc(NCc3ccccc3)nc(N3CCOCC3)n2)c1O	-1	9	25*	3	18
CC(=O)c1cccc(NC(=O)COC(=O)CCNS(=O)(=O)c2ccccc2)c1	2	-5	29*	3	1
CC(=O)N1C(C)(C)CC(=NOC(=O)c2ccc(C)cc2)CC1(C)C	-5	8	25*	-1	4
CCN(CC)S(=O)(=O)c1cccc(NC(=O)CC2CCCC2)c1	-6	3	0	0	3
Cc1ccc(S(=O)(=O)NC2=C(N3CCN(Cc4ccccc4)CC3)C(=O)c3ccccc3C2=O)cc1	26	-4	0	1	28
CCC(=O)Nc1nc(C)c(-c2csc(Nc3cccc(O)c3)n2)s1	12	14	32*	-6	-3
Cc1ccccc1CN1CCCCC(NC(=O)c2cccc([N+](=O)[O-])c2)C1=O (stereo not drawn)	nt	-1	nt	nt	0
CCOC(=O)C1CCN(C(=O)COC(=O)Cc2ccc(Cl)cc2)CC1	3	5	30*	-2	0
COC(=O)[C@]12C[C@H](CC(=O)N3CCSCC3)C(=O)N(CCc3ccc(OC)c(OC)c3)C1=C[C@H](C(C)(C)C)O[C@@H]2C	nt	-8	nt	nt	0
COc1cc(CNC(=O)CCCC/C=C/C(C)C)ccc1O	3	10	25*	6	-5
Cc1cccc(NC(=O)n2ccc3ccc(-c4ccc5cc[nH]c5c4)cc32)c1	nt	-14	nt	nt	-33
Cc1ccc(-c2nnc(SCC(=O)N3CCCC3)o2)cc1	6	0	-2	6	-3
CCc1ccc(NC(=O)NNC(=O)c2cc3ccccc3cc2O)cc1	16	2	33*	18	6
COC(=O)C1CN(CCO)CCS(=O)(=O)N1Cc1cn(Cc2ccccc2Br)nn1 (stereo not drawn)	nt	0	nt	nt	1
COCCCn1c(SCC(=O)Nc2sc3c(c2C#N)CCCC3)nnc1-c1ccncc1	-5	-2	26*	-2	2
Oc1c(Cl)cc(Cl)cc1C=Nc1ccccc1N1CCCC1	nt	nt	30*	nt	nt
COc1ccc(Nc2nc(-c3ccc4c(c3)NC(=O)CO4)cs2)cc1	31	8	30*	5	28
CC1CCCCC1NS(=O)(=O)c1ccc(S(=O)(=O)N2CCCC2)cc1 (stereo not drawn)	-10	1	26*	-5	1
O=C(O)c1cc2ccccc2c2c1C(=O)c1ccccc1-2	1	-1	nt	3	3
CCN1CCC(O)(/C=C/c2ccc(C(C)C)cc2)C(C(=O)/C=C/c2ccc(C(C)C)cc2)C1 (stereo not drawn)	1	2	nt	-2	34*
O=C(CSc1nnc(-c2cccs2)o1)c1ccc2c(c1)OCO2	nt	8	nt	nt	3
O=C(COC(=O)c1cccc(S(=O)(=O)NCc2ccccc2)c1)Nc1ccccc1OC(F)F	-11	1	32*	-1	-7
SMILES	HTRA1 inhibitor	SIAE primary	pPAFAH FP inh	TCR CD3 inh	mABHD4 FP
COc1cc(CC(=O)N2CCc3ccccc32)cc(OC)c1OC	8	-1	1	-1	6
Cc1cccc(NC(=O)c2cccc(C(=O)Nc3cccc(C)c3)n2)c1	3	-6	2	5	-5
CCN1CC=C2C(C#N)=C(N)C(C#N)(C#N)C(CCc3ccccc3)C2C1 (stereo not drawn)	28	15	25*	10	34*
O=C(C[n+]1cnn(CC(=O)c2ccc(Cl)cc2Cl)c1)c1ccc([N+](=O)[O-])cc1	20	7	25*	-14	14
CN(C)C(=O)N1CCC(C(=O)N2CCCC(C(=O)c3ccc(C(C)(C)C)cc3)C2)CC1 (stereo not drawn)	8	0	26*	0	-4
O=C(N/N=C\c1ccccc1OCc1ccccc1)c1ccco1	-18	-10	1	-8	-15
O=C(OC12CCCN(C1)/C(=C/c1cccnc1)C2)c1ccccc1 (stereo not drawn)	nt	7	nt	nt	0
c1ccc(CNC2=NCCCCC2)cc1	2	-5	-4	-6	-1
Cc1ccc(S(=O)(=O)N2CCCC2c2nc3ccccc3s2)cc1 (stereo not drawn)	2	4	31*	1	-1
COc1cc(CNc2ccc(N3CCN(C(C)=O)CC3)cc2)ccc1OCc1ccc(F)cc1	30	2	31*	-4	20
c1ccc(-c2nnc3sc(C4CCCCC4)nn23)cc1	nt	-2	nt	nt	1
O=C(CSc1nnc(-c2ccccc2)o1)Nc1ccccc1F	2	13	2	-2	-1
NS(=O)(=O)c1ccc(NC(=O)CSc2nc3ccccc3n2-c2ccccc2)cc1	-10	-7	32*	-1	-28
CCOC(=O)c1csc(NC(=O)C2CCCN(S(=O)(=O)c3ccc(C)cc3)C2)n1 (stereo not drawn)	nt	-2	nt	nt	-14
Cc1csc(=O)n1CCC(=O)OCC(=O)N(CC(C)C)c1c(N)n(Cc2ccccc2)c(=O)[nH]c1=O	15	-11	26*	2	-7
OCCCNC(=S)Nc1ccc2nc(-c3ccccn3)c(-c3ccccn3)nc2c1	-1	6	6	1	12
COCCn1c(-c2ccc(-c3ccc([N+](=O)[O-])cc3Br)o2)nc2c1c(=O)[nH]c(=O)n2CC(C)C	3	-3	29*	1	9
COc1cccc(C(C)(O)c2nc(-c3ccc(N(C)C)cc3)cs2)c1 (stereo not drawn)	nt	4	nt	9	-1
C/C(=N\Nc1ccc(S(=O)(=O)Nc2ccccc2)cc1[N+](=O)[O-])c1ccncc1	nt	6	14	4	5
O=S(=O)(NOCc1ccc(Cl)cc1)c1ccc(Cl)cc1	-10	6	29*	-3	-25
COc1ccc(CN2C(=O)CN(S(C)(=O)=O)CC2(C)C(=O)NC(C)C)cc1 (stereo not drawn)	nt	0	nt	-5	2
COc1ccccc1N1C(=N)S/C(=C\c2ccc(-c3ccccc3C(=O)O)o2)C1=O	-2	1	18	-1	12
Cc1ccc(S(=O)(=O)NCCCNS(=O)(=O)c2ccc(C)cc2)cc1	10	-5	26*	8	-5
